Measured values taken from ChEMBL document CHEMBL2163322, “Identification of small molecule inhibitors of the HIV-1 nucleocapsid-stem-loop 3 RNA complex” (J Med Chem, 2012).
The source made the active and inactive calls. No cut-off for these calls is given here.

How the values were obtained:
Nucleic Acid [1] = test: Binding affinity to double stranded RNA by fluorescence spectrometry; type: nucleic-acid assay; conditions: for Kd: read-out: Kd(app)
Procedure, shortened: (§1)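 Fluorescence titration of 5′-fluorescein-labeled RNA (25 nM) in 10 mM Tris-HCl pH 7.4, 25 mM NaCl at 25 °C. Ligand is added stepwise until the signal plateaus, with 3–5 min equilibration per addition. Excitation is 490 nm; emission at 517 nm is used. Fraction bound is fit to a 1:1 model, or a 2:1 cooperative model for one ligand, to give apparent KD. Fluorescein-only and DMSO controls are run. SD is from at least three measurements.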

Nucleic Acid [2] = test: Binding affinity to HIV 1 fluorescein-labeled SL3 RNA by fluorescence spectrometry; type: nucleic-acid assay, Human immunodeficiency virus 1; conditions: for Kd: read-out: Kd(app); for Activity: Human immunodeficiency virus 1; procedure, shortened: as §1
Nucleic Acid [3] = test: Binding affinity to single stranded RNA by fluorescence spectrometry; type: nucleic-acid assay; conditions: for Kd: read-out: Kd(app); procedure, shortened: as §1
Nucleic Acid [4] = test: Selectivity ratio of Kd for double stranded RNA to Kd for HIV 1 SL3 RNA; type: nucleic-acid assay
Nucleic Acid [5] = test: Selectivity ratio of Kd for single stranded RNA to Kd for HIV 1 SL3 RNA; type: nucleic-acid assay
Nucleic Acid [6] = test: Binding affinity to HIV 1 SL3 RNA by ITC analysis; type: nucleic-acid assay, Human immunodeficiency virus 1; conditions: read-out: Kd(app)
Procedure, shortened: (§2)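 Isothermal titration calorimetry at 25 °C. Ligand at 1 mM is injected in 10 μL aliquots into 20 μM RNA. Both are in 10 mM sodium phosphate pH 7.4 with 10% DMSO. Injections last 24 s and are spaced 240 s apart. Heats are corrected with ligand-into-buffer controls. KD values come from a sequential two-site binding fit to heat versus ligand:RNA molar ratio. SD is from two measurements.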

Nucleic Acid [7] = test: Destabilization of HIV1 [32P]-labeled SL3 RNA-NCp complex assessed as displacement of NCp from SL3 RNA after 1 hr by electrophoretic gel mobility shift assay; type: nucleic-acid assay, Human immunodeficiency virus 1; conditions: for Ki: read-out: Ki(app)
Procedure, shortened: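 Gel shift assay. Ligand is then added at rising concentrations for another 1 h. Samples are run on a 6% native gel at 4 °C. IC50 comes from a Hill fit of bound-RNA counts. Ki = IC50/(1+[PT]/KD). SD is from at least three experiments.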

Nucleic Acid [8] = test: Binding affinity to HIV 1 SL3 RNA assessed as second binding dissociation constant by ITC analysis; type: nucleic-acid assay, Human immunodeficiency virus 1; conditions: read-out: Kd(app)
Procedure, shortened: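 ITC at 25 °C: ligand (1 mM) in 10 mM sodium phosphate pH 7.4 with 10% DMSO injected in 10 μL aliquots into 20 μM SL3 RNA in the same buffer. Injections lasted 24 s at 240 s spacing. Heats of ligand-into-buffer titrations were subtracted. Heat versus ligand:RNA molar ratio was fit to a sequential two-site model, with the second KD taken from the second site. Two measurements.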

Nucleic Acid [9] = test: Inhibition of HIV1 [32P]-labeled SL3 RNA interaction with NCp at 1mM after 1 hr by electrophoretic gel mobility shift assay; type: nucleic-acid assay; conditions: Human immunodeficiency virus 1
Procedure, shortened: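 Screen for single-point inhibition. Ligand is added at a final 1 mM to a preformed NCp7–SL3 RNA complex and incubated 1 h. Bound and free RNA are then resolved by gel mobility shift assay.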

Nucleic Acid [10] = test: Binding affinity to single stranded RNA assessed as second binding dissociation constant by ITC analysis; type: nucleic-acid assay; conditions: read-out: Kd(app); procedure, shortened: as §2
Nucleic Acid [11] = test: Binding affinity to single stranded RNA by ITC analysis; type: nucleic-acid assay; conditions: read-out: Kd(app); procedure, shortened: as §2
Nucleic Acid [12] = test: Binding affinity to double stranded RNA by ITC analysis; type: nucleic-acid assay; conditions: read-out: Kd(app); procedure, shortened: as §2
Nucleic Acid [13] = test: Binding affinity to double stranded RNA assessed as second binding dissociation constant by ITC analysis; type: nucleic-acid assay; conditions: read-out: Kd(app); procedure, shortened: as §2

## CC1CCN(c2ccc(N)cc2)CC1
Nucleic Acid [1]
  Activity: Active
Nucleic Acid [2]
  Kd: 44 µM
Nucleic Acid [3]
  Activity: Active

## CN1CCN(CCCN2c3ccccc3Sc3ccc(C(F)(F)F)cc32)CC1 [TRIFLUOPERAZINE]
Nucleic Acid [1]
  Kd: 2.19 µM
Nucleic Acid [2]
  Kd: 1.7 µM
Nucleic Acid [3]
  Kd: 2 µM

## COc1ccc(N/C(S)=N/CCCn2ccnc2)cc1
Nucleic Acid [2]
  Activity: inactive

## COc1ccc(NCc2ccc([N+](=O)[O-])s2)cc1OC
Nucleic Acid [1]
  Kd: 8.4 µM
Nucleic Acid [2]
  Kd: 11.1 µM
Nucleic Acid [3]
  Kd: 14 µM

## Nc1ccccc1NCCOc1ccccc1
Nucleic Acid [1]
  Activity: Active
Nucleic Acid [2]
  Kd: 51 µM
Nucleic Acid [3]
  Activity: Active

## CNC(=O)c1cc2c(=O)n3cccc(C)c3nc2n(CCCO)c1=N
Nucleic Acid [1]
  Kd: 8.2 µM
Nucleic Acid [2]
  Kd: 3.5 µM
Nucleic Acid [3]
  Kd: 9.5 µM

## O=[N+]([O-])c1ccc(SCCO)c2ncccc12
Nucleic Acid [4]
  Selectivity ratio: > 12
Nucleic Acid [1]
  Kd: > 1110 µM
Nucleic Acid [5]
  Selectivity ratio: > 7
Nucleic Acid [2]
  Kd: 90 µM
Nucleic Acid [3]
  Kd: > 604 µM

## Cc1cccn2c(=O)c3cc(C(=O)NC(C)c4ccccc4)c(=N)n(CCOCCO)c3nc12 (centres undefined)
Nucleic Acid [1]
  Kd: 5.1 µM
Nucleic Acid [2]
  Kd: 4.5 µM
Nucleic Acid [3]
  Kd: 4.1 µM

## O=C(C[n+]1cccc(C(=O)N/N=C/c2ccc(Br)cc2)c1)c1ccccc1
Nucleic Acid [2]
  Activity: inactive

## O=C1NC(=S)N/C1=C/c1ccc2ccccc2c1
Nucleic Acid [1]
  Kd: 12 µM
Nucleic Acid [2]
  Kd: 13.2 µM
Nucleic Acid [3]
  Kd: 7.5 µM

## Nc1c(S(=O)(=O)O)cc(Nc2ccc(S(N)(=O)=O)cc2)c2c1C(=O)c1ccccc1C2=O
Nucleic Acid [6]
  Kd: 11 µM
Nucleic Acid [7]
  IC50: 70 µM
  Ki: 20 µM
Nucleic Acid [8]
  Kd: 11000 µM

## O=C1Oc2ccccc2C(=O)/C1=C/N1C(=O)N/C(=C\c2ccccc2O)C1=O
Nucleic Acid [9]
  inhibition: Active
Nucleic Acid [7]
  IC50: 340 µM
  Ki: 110 µM

## O=C1NC(=S)NC(=O)C1=Cc1cn(-c2ccccc2)nc1-c1cc2c(ccc3ccccc32)oc1=O
Nucleic Acid [6]
  Kd: 68 µM
Nucleic Acid [7]
  IC50: 123 µM
  Ki: 40 µM
Nucleic Acid [8]
  Kd: 488 µM

## O=C(Cc1ccccc1)Nc1ccc(N2CCCC2)cc1
Nucleic Acid [2]
  Activity: inactive

## O=C(NN=Cc1ccc(Br)cc1)c1cc[n+](Cc2ccccc2)cc1
Nucleic Acid [1]
  Activity: Active
Nucleic Acid [2]
  Kd: 33 µM
Nucleic Acid [3]
  Activity: Active

## Cc1cccn2c(=O)c3cc(C(=O)NCCN4CCOCC4)c(=N)n(Cc4cccnc4)c3nc12
Nucleic Acid [1]
  Kd: 8.3 µM
Nucleic Acid [2]
  Kd: 5 µM
Nucleic Acid [3]
  Kd: 11.8 µM

## N=C1NC(=O)/C(=C\c2ccc3ccccc3c2)S1
Nucleic Acid [1]
  Kd: 11.2 µM
Nucleic Acid [2]
  Kd: 11 µM
Nucleic Acid [3]
  Kd: 8.9 µM

## Cc1cccn2c(=O)c3cc(C(=O)N4CCN(C)CC4)c(=N)n(CC4CCCO4)c3nc12 (centres undefined)
Nucleic Acid [4]
  Selectivity ratio: 13
Nucleic Acid [6]
  Kd: 14.5 µM
Nucleic Acid [10]
  Kd: 12000 µM
Nucleic Acid [5]
  Selectivity ratio: 19
Nucleic Acid [2]
  Kd: 10 µM
Nucleic Acid [11]
  Kd: 280 µM
Nucleic Acid [12]
  Kd: 189 µM
Nucleic Acid [13]
  Kd: 2400 µM

## Nc1c(S(=O)(=O)O)cc(Nc2cccc(S(N)(=O)=O)c2)c2c1C(=O)c1ccccc1C2=O
Nucleic Acid [9]
  inhibition: Active

## O=C1c2ccccc2C(=O)c2c(NCCO)ccc(NCCO)c21
Nucleic Acid [1]
  Kd: 3.2 µM
Nucleic Acid [7]
  IC50: 700 µM
  Ki: 200 µM
Nucleic Acid [2]
  Kd: 1.1 µM
Nucleic Acid [3]
  Kd: 2.2 µM

## O=C(NC(=S)Nc1ccc(N2CCCC2)cc1)c1ccccc1[N+](=O)[O-]
Nucleic Acid [2]
  Activity: inactive
